Assay results taken from ChEMBL document CHEMBL4680124, “2-Styryl-4-aminoquinazoline derivatives as potent DNA-cleavage, p53-activation and in vivo effective anticancer agents” (Eur J Med Chem, 2020).
Active and inactive are the calls of the source. The calls are words filed in the database; no cut-off is given here.

What was measured:
[1] = Induction of mitochondria membrane potential loss in human MGC-803 cells assessed as increase in green fluorescence at 0.5 uM incubated 24 hrs by JC-1 probe based flow cytometry analysis (reference value: 4.67%); assay type: functional
MGC-803 [2] = test: Cell cycle arrest in human MGC-803 cells assessed as accumulation at S phase at 0.25 uM after 48 hrs by propidium iodide staining-based flow cytometric analysis (reference value: 45.1 %); assay type: functional
MGC-803 [3] = test: Induction of apoptosis in human MGC-803 cells assessed as necrotic cells at 0.5 uM measured after 24 hrs by Annexin-V/propidium iodide staining-based flow cytometric analysis (Rvb =6.05%)
MGC-803 [4] = test: Cell cycle arrest in human MGC-803 cells assessed as accumulation at G2/M phase at 0.125 uM after 48 hrs by propidium iodide staining-based flow cytometric analysis (reference value: 7.94%); assay type: functional
MGC-803 [5] = test: Induction of apoptosis in human MGC-803 cells assessed as necrotic cells at 1 uM measured after 24 hrs by Annexin-V/propidium iodide staining-based flow cytometric analysis (Rvb =6.05%)
MGC-803 [6] = test: Induction of apoptosis in human MGC-803 cells assessed as viable cells at 0.5 uM measured after 24 hrs by Annexin-V/propidium iodide staining-based flow cytometric analysis (Rvb =92.2 %); conditions: MGC-803, 24 h
MGC-803 [7] = test: Cell cycle arrest in human MGC-803 cells assessed as accumulation at G2/M phase at 0.5 uM after 48 hrs by propidium iodide staining-based flow cytometric analysis (reference value: 7.94%); assay type: functional
MGC-803 [8] = test: Induction of apoptosis in human MGC-803 cells assessed as increase in CDK4 protein expression upto 2.5 uM incubated for 24 hrs by Western blot analysis; assay type: functional, cell-based; conditions: dose microM <=2.5, time 24.0 hrs
Procedure, shortened: (§1)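 MGC-803 cells (2×10^6) cultured overnight, then exposed 24 h to 0.5, 1.0 or 2.5 μM, or 5.0 μM for the reference agent. Lysates were resolved by SDS-PAGE, transferred to PVDF and probed with primary antibodies. Detection used AP-linked anti-rabbit IgG and ECL. β-actin served as loading control.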

MGC-803 [9] = test: Induction of apoptosis in human MGC-803 cells assessed as early apoptotic cells at 1 uM measured after 24 hrs by Annexin-V/propidium iodide staining-based flow cytometric analysis (Rvb =0.84%)
MGC-803 [10] = test: Antitumor activity against human MGC-803cells xenografted in BALB/C nude mouse assessed as tumor growth inhibition at 20 mg/kg, ip administered every 2 days and measured 3 times per week for 16 days; assay type: functional; conditions: MGC-803, ip, 384 h, time 16 day, read-out: TGI
Procedure, shortened: (§2)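 Male BALB/c nude mice, 6 weeks old, given 5×10^6 MGC-803 cells s.c. in the flank. When tumors reached about 80 mm3, mice were randomized (n = 6/group) and dosed i.p. every 2 days. Vehicle was 5% DMSO in saline. Drug solutions were 1.0 or 2.0 mg/mL (DMSO/saline). Tumor length and width plus body weight were measured three times weekly; volume = lw²/2. Mean ± SD.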

MGC-803 [11] = test: Induction of apoptosis in human MGC-803 cells assessed as viable cells at 2.5 uM measured after 24 hrs by Annexin-V/propidium iodide staining-based flow cytometric analysis (Rvb =92.2 %); conditions: MGC-803, 24 h
MGC-803 [12] = test: Induction of ROS generation in human MGC-803 cells assessed as intracellular ROS level at 0 to 2.5 uM after 24 hrs by DCFH-DA staining-based flow cytometric analysis; assay type: functional, cell-based; conditions: dose 0-2.5 µM
Procedure, shortened: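 MGC-803 cells treated at 0.5, 1.0 or 2.5 µM for 24 h, harvested, washed in cold PBS and loaded with DCFH-DA at 37 °C for 30 min in the dark. Washed three times in PBS; fluorescence read by flow cytometry. Representative of three experiments.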

[13] = Toxicity against BALB/c nude mouse xenografted with human MGC-803 cells assessed as body weight at 20 mg/kg, ip administered every 2 days and measured 3 times per week for 16 days; assay type: organism-based; conditions: in vivo, 384 h, time 16 day
Procedure, shortened: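 Male BALB/c nude mice, 6 weeks old, received 5×10^6 MGC-803 cells subcutaneously in the flank. At about 80 mm3, mice were randomized (n = 6/group). They were dosed i.p. every 2 days with vehicle (5% DMSO in saline, v/v) or drug in DMSO/saline at 1.0 or 2.0 mg/mL. Body weight was recorded three times weekly; mean ± SD.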

MGC-803 [14] = test: Induction of apoptosis in human MGC-803 cells assessed as increase in MDM2 protein expression upto 2.5 uM incubated for 24 hrs by Western blot analysis; assay type: functional, cell-based; conditions: dose microM <=2.5, time 24.0 hrs; procedure, shortened: as §1
A549 = test: Cytotoxicity against human A549 cells expressing wild type p53 assessed as reduction in cell viability preincubated for 48 hrs and measured after 4 hrs by MTT assay; assay type: functional, cell-based
MGC-803 [15] = test: Antitumor activity against human MGC-803cells xenografted in BALB/C nude mouse assessed as reduction in tumor volume at 20 mg/kg, ip administered every 2 days and measured 3 times per week; assay type: functional, organism-based; conditions: time 2.0 day; procedure, shortened: as §2
T-24 = test: Cytotoxicity against human T-24 cells […] assessed as reduction in cell viability preincubated for 48 hrs and measured after 4 hrs by MTT assay; assay type: functional, cell-based
L02 = test: Cytotoxicity against human HL-7702 cells expressing wild type p53 assessed as reduction in cell viability preincubated for 48 hrs and measured after 4 hrs by MTT assay; assay type: functional, cell-based
MGC-803 [16] = test: Induction of apoptosis in human MGC-803 cells assessed as late apoptotic cells at 1 uM measured after 24 hrs by Annexin-V/propidium iodide staining-based flow cytometric analysis (Rvb =0.93%)
MGC-803 [17] = test: Induction of DNA damage in human MGC-803 cells assessed as increase in p-p53 level at 2.5 uM measured after 24 hrs by Western blot analysis; assay type: functional, cell-based
Procedure, shortened: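 MGC-803 cells (2×10^6) plated overnight, then treated for 24 h at 0.5, 1.0 or 2.5 µM (test agent) or 5.0 µM (comparator). Whole-cell lysates separated by SDS-PAGE, transferred to PVDF and probed with primary antibodies. AP-linked anti-rabbit IgG, ECL detection, β-actin loading control. Representative of three experiments.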

MGC-803 [18] = test: Cell cycle arrest in human MGC-803 cells assessed as accumulation at G1 phase at 0.125 uM after 48 hrs by propidium iodide staining-based flow cytometric analysis (reference value: 46.96 %); assay type: functional
PC-3 = test: Cytotoxicity against human PC-3 cells assessed as reduction in cell viability preincubated for 48 hrs and measured after 4 hrs by MTT assay; assay type: functional, cell-based
Calf thymus DNA = test: Binding affinity to calf thymus DNA assessed as hypochromism by measuring absorption spectra at 20 uM incubated for 5 mins by UV-Vis absorption spectrometry; assay type: tissue-based; conditions: Bos taurus
Procedure, shortened: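 Compound at 20 µM in Tris-HCl buffer, 25 °C, titrated with ct-DNA at [DNA]/[compound] 0 to 1.0 in steps of 0.1. Absorption spectra recorded at 295–360 nm after 5 min equilibration following each addition.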

## NCCCCNc1nc(/C=C/c2ccc([N+](=O)[O-])cc2)nc2ccccc12
[1]
  Activity: 8.91%
MGC-803 [2]
  Activity: 36.91%
MGC-803 [3]
  Activity: 8.13%
MGC-803 [4]
  Activity: 18.16%
MGC-803 [5]
  Activity: 2.21%
MGC-803 [6]
  viability at 0.5 µM: 71%
MGC-803 [7]
  Activity: 72.67%
MGC-803 [8]
  Activity: Active
MGC-803 [9]
  Activity: 27.5%
MGC-803 [10]
  inhibition in vivo at 20 mg/kg: 61.8%
MGC-803 [11]
  viability at 2.5 µM: 14.8%
MGC-803 [12]
  Activity: Active
[13]
  Activity: Non-Toxic
MGC-803 [14]
  Activity: Active
A549
  IC50: 5.48 µM
MGC-803 [15]
  Activity: Active
T-24
  IC50: 1.79 µM
L02
  IC50: 7.46 µM
MGC-803 [16]
  Activity: 16%
MGC-803 [17]
  Activity: Active
MGC-803 [18]
  Activity: 35.39%
PC-3
  IC50: 4.53 µM
Calf thymus DNA
  Activity: Active
